Results from ChEMBL document CHEMBL4118105, “High-Affinity Peptidomimetic Inhibitors of the DCN1-UBC12 Protein-Protein Interaction” (J Med Chem, 2018).
Values after ≈ are worked out from the molar mass of the structure shown. Each block holds one compound with its values, some of them ahead of it. Active and inactive are the calls of the source. No cut-off for these calls is given here. Non-standard residues stand in square brackets, D forms with d. Residues, ends and D or L forms follow the SMILES beside them. *: point of attachment. 2Nal = N[C@@H](Cc1ccc2ccccc2c1)C(=O)O; For = O=C*

Assays:
[1] = target: T1, DCN1-like protein 1 (Homo sapiens, UniProt Q96GG9); experiment: Binding affinity to biotin labeled recombinant N-terminal His6-tagged human DCN1 (58 to 259 residues) expressed in Escherichia coli Rosetta2 cells by biolayer interferometry analysis
In short: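 Recombinant human DCN1 (58–259) was biotinylated at a 1:1 molar ratio in PBS for 2 h at 4 °C, dialyzed, then loaded on super streptavidin sensors from a 10 μg/mL solution. Blocked streptavidin sensors served as reference.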
Target sequence in this assay (Q96GG9 whole entry, the tested form may be a part): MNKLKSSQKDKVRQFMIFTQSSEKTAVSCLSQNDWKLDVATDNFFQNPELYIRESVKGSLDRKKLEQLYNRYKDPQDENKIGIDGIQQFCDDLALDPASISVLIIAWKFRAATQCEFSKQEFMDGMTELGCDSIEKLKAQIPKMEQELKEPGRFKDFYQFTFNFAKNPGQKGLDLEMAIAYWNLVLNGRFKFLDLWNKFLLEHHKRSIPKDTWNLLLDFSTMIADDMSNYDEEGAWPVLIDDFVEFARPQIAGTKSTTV

[2] = target: T1, DCN1-like protein 1; experiment: Binding affinity to biotin labeled recombinant N-terminal His6-tagged human DCN1 (58 to 259 residues) expressed in Escherichia coli Rosetta2 cells assessed as dissociation rate constant by biolayer interferometry analysis
In short: (§1)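 Biotinylated DCN1 (1:1 molar biotin reagent, 4 °C 2 h, dialysed) loaded on super streptavidin sensors from 10 μg/mL to 11−12 nm response; blocked streptavidin sensors as reference. Run at 30 °C, 1000 rpm, in PBS with 0.1% BSA, 0.01% Tween-20, 2% DMSO; 10 min baseline wash. kon/koff from 1:1 binding model fits; two independent experiments.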
Target sequence in this assay (Q96GG9 whole entry, looked up, the tested form may be a part): as the sequence (Q96GG9 whole entry, the tested form may be a part) above

[3] = target: T1, DCN1-like protein 1; experiment: Inhibition of DCN1-mediated CUL2 neddylation in human H2170 cells at 10 uM after 16 hrs by Western blot analysis; format: cell-based
In short: (§2)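 H2170 cells exposed to compound for 16 h, then lysed in Triton X-100 or RIPA buffer with phosphatase inhibitors. Neddylated and unneddylated cullins, NRF2 and CDT1 read by Western blot on whole-cell lysate, with GAPDH as loading control.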
Target sequence in this assay (Q96GG9 whole entry, looked up, the tested form may be a part): as the sequence (Q96GG9 whole entry, the tested form may be a part) above

[4] = target: T1, DCN1-like protein 1; experiment: Inhibition of DCN1-mediated CUL3 neddylation in human H2170 cells at 10 uM after 16 hrs by Western blot analysis; format: cell-based; in short: as §2
Target sequence in this assay (Q96GG9 whole entry, looked up, the tested form may be a part): as the sequence (Q96GG9 whole entry, the tested form may be a part) above

[5] = target: T1, DCN1-like protein 1; experiment: Stabilization of DCN1 in human H2170 cells at 10 uM incubated for 1 hr by cellular thermal shift assay; format: cell-based
In short: (§3)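 H2170 cells (5 × 10^5 per sample) given compound or DMSO for 1 h, washed three times in PBS, resuspended in PBS with protease inhibitor, and heated at 53 °C for 3 min. Three liquid-nitrogen freeze/thaw-on-ice cycles followed. DCN1 in the supernatant read by Western blot, with GAPDH as loading control.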
Target sequence in this assay (Q96GG9 whole entry, looked up, the tested form may be a part): as the sequence (Q96GG9 whole entry, the tested form may be a part) above

[6] = target: T1, DCN1-like protein 1; experiment: Inhibition of DCN1-mediated CUL2 neddylation in human SK-MES-1 cells at 10 uM after 16 hrs by Western blot analysis; format: cell-based
Target sequence in this assay (Q96GG9 whole entry, looked up, the tested form may be a part): as the sequence (Q96GG9 whole entry, the tested form may be a part) above

[7] = target: T1, DCN1-like protein 1; experiment: Inhibition of DCN1-mediated CUL5 neddylation in human SK-MES-1 cells at 10 uM after 16 hrs by Western blot analysis; format: cell-based
Target sequence in this assay (Q96GG9 whole entry, looked up, the tested form may be a part): as the sequence (Q96GG9 whole entry, the tested form may be a part) above

[8] = target: T1, DCN1-like protein 1; experiment: Inhibition of DCN1-mediated CUL4B neddylation in human SK-MES-1 cells at 10 uM after 16 hrs by Western blot analysis; format: cell-based
[9] = target: T1, DCN1-like protein 1; experiment: Inhibition of DCN1-mediated CUL1 neddylation in human H2170 cells at 10 uM after 16 hrs by Western blot analysis; format: cell-based; in short: as §2
[10] = target: T1, DCN1-like protein 1; experiment: Inhibition of DCN1-mediated CUL3 neddylation in human SK-MES-1 cells at 10 uM after 16 hrs by Western blot analysis; format: cell-based
[11] = target: T1, DCN1-like protein 1; experiment: Inhibition of DCN1-mediated CUL3 neddylation in human H2170 cells assessed as increase in NRF2 level at 10 uM after 16 hrs by Western blot analysis; format: cell-based; in short: as §2
[12] = target: T1, DCN1-like protein 1; experiment: Inhibition of DCN1-mediated CUL4B neddylation in human H2170 cells at 10 uM after 16 hrs by Western blot analysis; format: cell-based; in short: as §2
[13] = target: T1, DCN1-like protein 1; experiment: Inhibition of DCN1-mediated CUL5 neddylation in human H2170 cells at 10 uM after 16 hrs by Western blot analysis; format: cell-based; in short: as §2
[14] = target: T1, DCN1-like protein 1; experiment: Inhibition of DCN1 interaction with UBC12 protein in human H2170 cell lysate at 20 uM after 3 hrs by immunoprecipitation assay
In short: (§4)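 Endogenous DCN1 pulled down from precleared lysates of treated cells with DCN1 antibody for 3 h, then protein A&G beads at 4 °C overnight with rotation. Beads washed three times in lysis buffer, complexes resolved by SDS−PAGE and immunoblotted.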

[15] = target: T1, DCN1-like protein 1; experiment: Inhibition of DCN1-mediated CUL4A neddylation in human H2170 cells at 10 uM after 16 hrs by Western blot analysis; format: cell-based; in short: as §2
[16] = target: T1, DCN1-like protein 1; experiment: Inhibition of DCN1-mediated CUL1 neddylation in human SK-MES-1 cells at 10 uM after 16 hrs by Western blot analysis; format: cell-based
[17] = target: T1, DCN1-like protein 1; experiment: Binding affinity to biotin labeled recombinant N-terminal His6-tagged human DCN1 (58 to 259 residues) expressed in Escherichia coli Rosetta2 cells assessed as association rate constant by biolayer interferometry analysis; in short: as §1
[18] = target: T1, DCN1-like protein 1; experiment: Inhibition of DCN1-mediated CUL4A neddylation in human SK-MES-1 cells at 10 uM after 16 hrs by Western blot analysis; format: cell-based
[19] = target: T1, DCN1-like protein 1; experiment: Displacement of (S)-N1-((19S,22S)-26-Amino-19-carbamoyl-1-(3',6'-dihydroxy-3-oxo-3H-spiro[isobenzofuran-1,9'-xanthen]-5-yl)-1,13,21-trioxo-5,8,11-trioxa-2,14,20-triazahexacosan-22-yl)-2-((2S,5S,8S,11S,14S,17S,20S,23S,26S)-2-(3-amino-3-oxopropyl)-5,20-bis(4-aminobutyl)-14-benzyl-23-((S)-sec-butyl)-11-(hydroxymethyl)-8,17-diisobutyl-26-(naphthalen-2-ylmethyl)-4,7,10,13,16,19,22,25,28-nonaoxo-3,6,9,12,15,18,21,24,27-nonaazanonacosanamido)pentanediamide from recombinant N-terminal His6-tagged human DCN1 (58 to 259 residues) expressed in Escherichia coli Rosetta2 cells after 30 mins by fluorescence polarization assay
Target sequence in this assay (Q96GG9 whole entry, the tested form may be a part): as above

[20] = target: T1, DCN1-like protein 1; experiment: Inhibition of DCN1-mediated CUL3 neddylation in human H2170 cells after 16 hrs by Western blot analysis; format: cell-based; in short: as §2
[21] = target: T1, DCN1-like protein 1; experiment: Inhibition of DCN1-mediated CUL2 neddylation in human H2170 cells at 0.1 to 10 uM after 16 hrs by Western blot analysis; format: cell-based; in short: as §2
[22] = target: T1, DCN1-like protein 1; experiment: Inhibition of DCN1-mediated CUL4B neddylation in human H2170 cells at 0.1 to 10 uM after 16 hrs by Western blot analysis; format: cell-based; in short: as §2
[23] = target: T1, DCN1-like protein 1; experiment: Stabilization of DCN1 in human H2170 cells incubated for 1 hr by cellular thermal shift assay; format: cell-based; in short: as §3
[24] = system: NCI-H2170; experiment: Effect on UBC12 levels in human NCI-H2170 cells at 5 to 10 uM after 24 hrs by Western blot analysis; format: functional, cell-based
[25] = target: T1, DCN1-like protein 1; experiment: Inhibition of DCN1-mediated CUL4A neddylation in human H2170 cells at 0.1 to 10 uM after 16 hrs by Western blot analysis; format: cell-based; in short: as §2
[26] = target: T1, DCN1-like protein 1; experiment: Inhibition of DCN1-mediated CUL3 neddylation in human H2170 cells assessed as increase in NRF2 level at 0.1 to 10 uM after 16 hrs by Western blot analysis; format: cell-based; in short: as §2
[27] = Equilibrium aqueous solubility of the compound in phosphate buffer of pH 7.4 after 24 hrs by shake-flask method; format: physicochemical
In short: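 Excess solid was suspended in phosphate buffer pH 7.4, sonicated 30 min, then shaken 24 h at room temperature. Suspensions were centrifuged at 15 000 rpm for 15 min and filtered through 0.45 μm membranes. The saturated concentration was read by UV at each compound's absorption maximum, found by spectrum scan.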

[28] = target: T1, DCN1-like protein 1; experiment: Inhibition of DCN1-mediated CUL5 neddylation in human H2170 cells at 0.1 to 10 uM after 16 hrs by Western blot analysis; format: cell-based; in short: as §2
[29] = system: NCI-H2170; experiment: Effect on DCN1 levels in human NCI-H2170 cells at 5 to 10 uM after 24 hrs by Western blot analysis; format: functional, cell-based
[30] = target: T1, DCN1-like protein 1; experiment: Inhibition of DCN1-mediated CUL3 neddylation in human SK-MES-1 cells up to 10 uM after 16 hrs by Western blot analysis; format: cell-based
[31] = target: T1, DCN1-like protein 1; experiment: Inhibition of DCN1-mediated CUL4A neddylation in human H2170 cells assessed as increase in CDT1 level at 0.1 to 10 uM after 16 hrs by Western blot analysis; format: cell-based; in short: as §2
[32] = target: T1, DCN1-like protein 1; experiment: Inhibition of DCN1 interaction with UBC12 protein in human H2170 cell lysate after 24 hrs by immunoprecipitation assay; in short: as §4

- Kd [1]: 8.3 nM
SMILES: CCC(=O)N[C@@H](Cc1nc2ccc(Cl)cc2s1)C(=O)N[C@H](C(=O)N[C@@H](CCCCN)C(=O)N[C@@H]1CCCc2ccccc21)C1CCCC1

- K [2]: 2.6 ×10⁻³ /s
- Kd [1]: 1470 nM
- inhibition [3]: inactive
- inhibition [4]: inactive
- Activity [5]: inactive
- inhibition [6]: inactive
- inhibition [7]: inactive
- inhibition [8]: inactive
- inhibition [9]: inactive
- inhibition [10]: inactive
- inhibition [11]: inactive
- inhibition [12]: inactive
- inhibition [13]: inactive
- inhibition [14]: inactive
- inhibition [15]: inactive
- inhibition [16]: inactive
- K [17]: 2.4 ×10³ /M/s
- inhibition [18]: inactive
SMILES: CCC(=O)N[C@@H](Cc1nc2ccc(Cl)cc2s1)C(=O)N[C@H](C(=O)N[C@@H](CCCCN)C(=O)N[C@@H]1CCOc2ccccc21)C1CCNCC1

- Kd [1]: 37 nM
- Ki [19]: 54.4 nM
SMILES: CCC(=O)N[C@@H](Cc1nc2ccc(F)cc2s1)C(=O)N[C@H](C(=O)N[C@@H](CCCCN)C(=O)NC(c1ccccc1)c1ccccc1)C1CCCC1

- Kd [1]: 8.1 nM
- IC50 [19]: 132 nM
- Ki [19]: < 50 nM
SMILES: CCC(=O)N[C@@H](Cc1nc2ccc(Cl)cc2s1)C(=O)N[C@H](C(=O)N[C@@H](CCCCN)C(=O)NC(c1ccccc1)c1ccccc1)C1CCCC1

- Kd [1]: 31.8 nM
- Ki [19]: 50.7 nM
SMILES: CCC(=O)N[C@@H](Cc1nc2ccccc2s1)C(=O)N[C@H](C(=O)N[C@@H](CCCCN)C(=O)NC(c1ccccc1)c1ccccc1)C1CCCC1

- Kd [1]: 5.7 nM
SMILES: CCC(=O)N[C@@H](Cc1nc2ccc(Cl)cc2s1)C(=O)N[C@H](C(=O)N[C@@H](CCCCN(C)C)C(=O)N[C@@H]1CCOc2ccccc21)C1CCCC1

- inhibition [20]: Dose-dependent effect
- K [2]: 2 ×10⁻³ /s
- inhibition [21]: inactive
- Kd [1]: 6.7 nM
- inhibition [22]: inactive
- Activity [23]: Dose-dependent effect
- inhibition [25]: inactive
- inhibition [26]: Active
- solubility thermodynamic at 24 h [27]: 54 µM (≈ 38.5 µg/mL)
- inhibition [9]: Active
- inhibition [28]: inactive
- inhibition [30]: Active
- inhibition [31]: inactive
- inhibition [32]: Dose-dependent effect
- K [17]: 2.9 ×10⁵ /M/s
SMILES: CCC(=O)N[C@@H](Cc1nc2ccc(Cl)cc2s1)C(=O)N[C@H](C(=O)N[C@@H](CCCCN)C(=O)N[C@@H]1CCOc2ccccc21)C1CCOCC1
- Activity [24]: inactive
- Activity [29]: inactive

- IC50 [19]: 128000 nM
- Ki [19]: 27500 nM
SMILES: CC[C@H](C)[C@H](NC(=O)[C@H](Cc1ccc2ccccc2c1)NC=O)C(=O)N[C@@H](CCCCN)C(=O)N[C@@H](CC(C)C)C(N)=O (For-[2Nal]IKL-NH2)
